ChEMBL document CHEMBL1145838, “Bioactive peptidic analogues and cyclostereoisomers of the minimal antinociceptive histogranin fragment-(7-10)” (J Med Chem, 2003)
pIC50: −log10 of the molar value. Square brackets hold non-standard residues; d marks the D form. Peptide text beside a SMILES is read from it. Phe(4-Cl) = N[C@@H](Cc1ccc(Cl)cc1)C(=O)O

How the values were obtained:
Mus musculus [1] = species on record: Mus musculus; assay: Compound was tested for antinociceptive potency using mouse writhing pain assay; format: functional
Procedure, shortened: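 Male Swiss Webster mice, 20–25 g, given peptide icv (10 μL in sterile water) or i.v.; 5 min later 1.0% AcOH (10 mL/kg) i.p. Doses 0, 0.25–50 nmol. Writhes counted for 10 min; % analgesia relative to vehicle controls, 10 mice per dose. AD50 and potency ratio with 95% CL by Litchfield–Wilcoxon.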

Rattus norvegicus = species on record: Rattus norvegicus; assay: Compound was tested for inhibition against [3H]raclopride to Rat brain membranes; format: functional, Membrane
Procedure, shortened: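 Rat brain membranes (male Wistar, 250–300 g; 0.8 mg protein) in 5 mM Tris-HCl pH 7.4, incubated with 2.5 nM [3H]raclopride for 60 min at 22 °C alongside 9–12 peptide concentrations (10⁻¹⁰–10⁻⁴ M). Nonspecific binding defined with 10 μM (+)butaclamol. IC50 by nonlinear least-squares fit; mean ± SE of ≥3 experiments run in duplicate.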

Mus musculus [2] = assay: Lack of Motor Effect measured as the time taken by the mice to remain on the rotarod after 30 min interval of icv administration of compound; format: functional
Procedure, shortened: (§1)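 Male Swiss Webster mice pre-screened on a 2.5 cm rod at 8 rpm (two 1-min rounds; fallers excluded). Peptides (10 or 2.5 nmol) or water vehicle given icv, then mice placed on the rod for 2 min. Time on rod recorded as mean ± SE, groups of 10; Student's t-test.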

Mus musculus [3] = assay: Lack of Motor Effect measured as the time taken by the mice to remain on the rotarod after 15 min interval of icv administration of compound; format: functional; procedure, shortened: as §1
Mus musculus [4] = assay: Lack of Motor Effect measured as the time taken by the mice to remain on the rotarod after 60 min interval of icv administration of compound; format: functional; procedure, shortened: as §1

pIC50 (Rattus norvegicus)	SMILES	AD50 (Mus musculus [1]) [nmol mouse-1]	Time (Mus musculus [2])	Time (Mus musculus [3])	Time (Mus musculus [4])
5.31	NC(=O)CC[C@@H]1NC(=O)CNC(=O)[C@H](CCCN=C(N)N)NC(=O)[C@H](Cc2ccc(O)cc2)NC1=O	2.26	–	–	–
5.63	C[C@@H]1NC(=O)CNC(=O)[C@@H](CCCN=C(N)N)NC(=O)[C@H](Cc2ccc(O)cc2)NC1=O [listing 1 of 2 here]	–	–	–	–
5.39	NC(=O)CC[C@H]1NC(=O)CNC(=O)[C@H](CCCN=C(N)N)NC(=O)[C@H](Cc2ccc(O)cc2)NC1=O	3.65	–	–	–
6.05	N=C(N)NCCC[C@H]1NC(=O)[C@H](Cc2ccc(O)cc2)NC(=O)[C@H](Cc2ccc(Cl)cc2)NC(=O)CNC1=O (cyclo(G[Phe(4-Cl)]Y[dR])) [listing 1 of 2 here]	–	–	–	–

The next lines start with the molecule.

SMILES	pIC50 (Rattus norvegicus)	AD50 (Mus musculus [1]) [nmol mouse-1]	Time (Mus musculus [2])	Time (Mus musculus [3])	Time (Mus musculus [4])
NC(=O)CC[C@H]1NC(=O)CNC(=O)[C@@H](CCCN=C(N)N)NC(=O)[C@H](Cc2ccc(O)cc2)NC1=O	5.17	4.21	–	–	–
N=C(N)NCCC[C@H]1NC(=O)[C@H](Cc2ccc(O)cc2)NC(=O)[C@H](Cc2ccc(N)cc2)NC(=O)CNC1=O [listing 1 of 2 here]	5.45	–	–	–	–
N=C(N)NCCC[C@H]1NC(=O)[C@H](Cc2ccc(O)cc2)NC(=O)[C@H](Cc2ccc(N)cc2)NC(=O)CNC1=O [listing 2 of 2 here]	–	2.52	–	–	–
C[C@@H]1NC(=O)CNC(=O)[C@@H](CCCN=C(N)N)NC(=O)[C@H](Cc2ccc(O)cc2)NC1=O [listing 2 of 2 here]	–	1.35	120	107	120
C[C@@H]1NC(=O)[C@@H](CCC(N)=O)NC(=O)CNC(=O)[C@H](CCCN=C(N)N)NC1=O	4.90	7.05	–	–	–
C[C@@H]1NC(=O)[C@@H](CCC(N)=O)NC(=O)CNC(=O)[C@@H](CCCN=C(N)N)NC1=O	–	13.3	–	–	–
C[C@H](NC(=O)[C@H](CCC(N)=O)NC(=O)CN)C(=O)N[C@@H](CCCN=C(N)N)C(=O)O (H-GQAR-OH)	–	3.42	–	–	–
NCC(=O)N[C@@H](CCC(N)=O)C(=O)NCC(=O)N[C@@H](CCCN=C(N)N)C(=O)O (H-GQGR-OH)	–	25.9	–	–	–
N=C(N)NCCC[C@H]1NC(=O)[C@H](Cc2ccc(O)cc2)NC(=O)[C@H](Cc2ccc(Cl)cc2)NC(=O)CNC1=O (cyclo(G[Phe(4-Cl)]Y[dR])) [listing 2 of 2 here]	–	0.17	115.8	104.1	110.2
